Reference: ChEMBL document CHEMBL2321753, “Synthesis and biological evaluation of radioiodinated quinacrine-based derivatives for SPECT imaging of Aβ plaques” (Eur J Med Chem, 2013)

How the values were obtained:
[1] = target: Amyloid-beta precursor protein (Homo sapiens, UniProt P05067); assay: Displacement of [125I]IMPY from amyloid beta (1 to 42) (unknown origin) after 3 hrs by gamma counting
In short: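 Filtered through GF/B filters and bound radioactivity gamma-counted. IC50 from displacement curves of three independent experiments; Ki calculated with the Cheng–Prusoff equation.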

Heart [2] = assay: Biodistribution in ddY mouse heart at 0.1 to 0.4 uCi, iv after 60 mins by gamma counting; assay type: ADME, organism-based; details: in vivo, 1 h
In short: (§1)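 [125I]ligand (0.1–0.4 µCi) in 100 µL PBS (pH 7.4) containing 30 µL DMSO, injected into the tail vein of ddY mice (5 weeks, 22–25 g). Mice sacrificed at 2, 10, 30 and 60 min. Organs removed, weighed and gamma-counted. Values are % injected dose per gram, except stomach as % dose per organ. Mean (SD) of 3–6 mice per time point.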

Pancreas [3] = assay: Biodistribution in ddY mouse pancreas at 0.1 to 0.4 uCi, iv after 60 mins by gamma counting; assay type: ADME, organism-based; details: in vivo, 1 h; in short: as §1
Stomach [4] = assay: Biodistribution in ddY mouse stomach assessed per organ at 0.1 to 0.4 uCi, iv after 60 mins by gamma counting; assay type: ADME, organism-based; details: in vivo, 1 h; in short: as §1
Lung [5] = assay: Biodistribution in ddY mouse lung at 0.1 to 0.4 uCi, iv after 60 mins by gamma counting; assay type: ADME, organism-based; details: in vivo, 1 h; in short: as §1
Spleen [6] = assay: Biodistribution in ddY mouse spleen at 0.1 to 0.4 uCi, iv after 60 mins by gamma counting; assay type: ADME, organism-based; details: in vivo, 1 h; in short: as §1
Intestine [7] = assay: Biodistribution in ddY mouse intestine at 0.1 to 0.4 uCi, iv after 60 mins by gamma counting; assay type: ADME, organism-based; details: in vivo, 1 h; in short: as §1
Kidney [8] = assay: Biodistribution in ddY mouse kidney at 0.1 to 0.4 uCi, iv after 60 mins by gamma counting; assay type: ADME, organism-based; details: in vivo, 1 h; in short: as §1
Liver [9] = assay: Biodistribution in ddY mouse liver at 0.1 to 0.4 uCi, iv after 60 mins by gamma counting; assay type: ADME, organism-based; details: in vivo, 1 h; in short: as §1
Brain [10] = assay: Biodistribution in ddY mouse brain at 0.1 to 0.4 uCi, iv after 60 mins by gamma counting; assay type: ADME, organism-based; details: in vivo, 1 h; in short: as §1
Blood [11] = assay: Biodistribution in ddY mouse blood at 0.1 to 0.4 uCi, iv after 60 mins by gamma counting; assay type: ADME, organism-based; details: in vivo, 1 h; in short: as §1
Heart [12] = assay: Biodistribution in ddY mouse heart at 0.1 to 0.4 uCi, iv after 30 mins by gamma counting; assay type: ADME, organism-based; details: in vivo, 0.5 h; in short: as §1
Pancreas [13] = assay: Biodistribution in ddY mouse pancreas at 0.1 to 0.4 uCi, iv after 30 mins by gamma counting; assay type: ADME, organism-based; details: in vivo, 0.5 h; in short: as §1
Stomach [14] = assay: Biodistribution in ddY mouse stomach assessed per organ at 0.1 to 0.4 uCi, iv after 30 mins by gamma counting; assay type: ADME, organism-based; details: in vivo, 0.5 h; in short: as §1
Lung [15] = assay: Biodistribution in ddY mouse lung at 0.1 to 0.4 uCi, iv after 30 mins by gamma counting; assay type: ADME, organism-based; details: in vivo, 0.5 h; in short: as §1
Spleen [16] = assay: Biodistribution in ddY mouse spleen at 0.1 to 0.4 uCi, iv after 30 mins by gamma counting; assay type: ADME, organism-based; details: in vivo, 0.5 h; in short: as §1
Intestine [17] = assay: Biodistribution in ddY mouse intestine at 0.1 to 0.4 uCi, iv after 30 mins by gamma counting; assay type: ADME, organism-based; details: in vivo, 0.5 h; in short: as §1
Kidney [18] = assay: Biodistribution in ddY mouse kidney at 0.1 to 0.4 uCi, iv after 30 mins by gamma counting; assay type: ADME, organism-based; details: in vivo, 0.5 h; in short: as §1
Liver [19] = assay: Biodistribution in ddY mouse liver at 0.1 to 0.4 uCi, iv after 30 mins by gamma counting; assay type: ADME, organism-based; details: in vivo, 0.5 h; in short: as §1
Brain [20] = assay: Biodistribution in ddY mouse brain at 0.1 to 0.4 uCi, iv after 30 mins by gamma counting; assay type: ADME, organism-based; details: in vivo, 0.5 h; in short: as §1
Blood [21] = assay: Biodistribution in ddY mouse blood at 0.1 to 0.4 uCi, iv after 30 mins by gamma counting; assay type: ADME, organism-based; details: in vivo, 0.5 h; in short: as §1
Heart [22] = assay: Biodistribution in ddY mouse heart at 0.1 to 0.4 uCi, iv after 10 mins by gamma counting; assay type: ADME, organism-based; details: in vivo; in short: as §1
Pancreas [23] = assay: Biodistribution in ddY mouse pancreas at 0.1 to 0.4 uCi, iv after 10 mins by gamma counting; assay type: ADME, organism-based; details: in vivo; in short: as §1
Stomach [24] = assay: Biodistribution in ddY mouse stomach assessed per organ at 0.1 to 0.4 uCi, iv after 10 mins by gamma counting; assay type: ADME, organism-based; details: in vivo; in short: as §1
Lung [25] = assay: Biodistribution in ddY mouse lung at 0.1 to 0.4 uCi, iv after 10 mins by gamma counting; assay type: ADME, organism-based; details: in vivo; in short: as §1
Spleen [26] = assay: Biodistribution in ddY mouse spleen at 0.1 to 0.4 uCi, iv after 10 mins by gamma counting; assay type: ADME, organism-based; details: in vivo; in short: as §1
Intestine [27] = assay: Biodistribution in ddY mouse intestine at 0.1 to 0.4 uCi, iv after 10 mins by gamma counting; assay type: ADME, organism-based; details: in vivo; in short: as §1
Liver [28] = assay: Biodistribution in ddY mouse liver at 0.1 to 0.4 uCi, iv after 10 mins by gamma counting; assay type: ADME, organism-based; details: in vivo; in short: as §1
Kidney [29] = assay: Biodistribution in ddY mouse kidney at 0.1 to 0.4 uCi, iv after 10 mins by gamma counting; assay type: ADME, organism-based; details: in vivo; in short: as §1
Brain [30] = assay: Biodistribution in ddY mouse brain at 0.1 to 0.4 uCi, iv after 10 mins by gamma counting; assay type: ADME, organism-based; details: in vivo; in short: as §1
Blood [31] = assay: Biodistribution in ddY mouse blood at 0.1 to 0.4 uCi, iv after 10 mins by gamma counting; assay type: ADME, organism-based; details: in vivo; in short: as §1
Pancreas [32] = assay: Biodistribution in ddY mouse pancreas at 0.1 to 0.4 uCi, iv after 2 mins by gamma counting; assay type: ADME, organism-based; details: in vivo; in short: as §1
Heart [33] = assay: Biodistribution in ddY mouse heart at 0.1 to 0.4 uCi, iv after 2 mins by gamma counting; assay type: ADME, organism-based; details: in vivo; in short: as §1
Stomach [34] = assay: Biodistribution in ddY mouse stomach assessed per organ at 0.1 to 0.4 uCi, iv after 2 mins by gamma counting; assay type: ADME, organism-based; details: in vivo; in short: as §1
Lung [35] = assay: Biodistribution in ddY mouse lung at 0.1 to 0.4 uCi, iv after 2 mins by gamma counting; assay type: ADME, organism-based; details: in vivo; in short: as §1
Intestine [36] = assay: Biodistribution in ddY mouse intestine at 0.1 to 0.4 uCi, iv after 2 mins by gamma counting; assay type: ADME, organism-based; details: in vivo; in short: as §1
Spleen [37] = assay: Biodistribution in ddY mouse spleen at 0.1 to 0.4 uCi, iv after 2 mins by gamma counting; assay type: ADME, organism-based; details: in vivo; in short: as §1
Kidney [38] = assay: Biodistribution in ddY mouse kidney at 0.1 to 0.4 uCi, iv after 2 mins by gamma counting; assay type: ADME, organism-based; details: in vivo; in short: as §1
Liver [39] = assay: Biodistribution in ddY mouse liver at 0.1 to 0.4 uCi, iv after 2 mins by gamma counting; assay type: ADME, organism-based; details: in vivo; in short: as §1
Blood [40] = assay: Biodistribution in ddY mouse blood at 0.1 to 0.4 uCi, iv after 2 mins by gamma counting; assay type: ADME, organism-based; details: in vivo; in short: as §1
Brain [41] = assay: Biodistribution in ddY mouse brain at 0.1 to 0.4 uCi, iv after 2 mins by gamma counting; assay type: ADME, organism-based; details: in vivo; in short: as §1
[42] = n-octanol-sodium phosphate buffer partition co-efficient, log D of the compound at pH 7.4 by shake flask method; assay type: physicochemical
In short: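 Shake-flask partition between n-octanol and sodium phosphate buffer, pH 7.4, shaken 10 min at room temperature, then centrifuged. Weighed 0.5 mL samples of each layer counted. log D from the ratio of cpm per gram of octanol to cpm per gram of buffer; n = 3.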

Chain of Amyloid-beta precursor protein (P05067 whole entry): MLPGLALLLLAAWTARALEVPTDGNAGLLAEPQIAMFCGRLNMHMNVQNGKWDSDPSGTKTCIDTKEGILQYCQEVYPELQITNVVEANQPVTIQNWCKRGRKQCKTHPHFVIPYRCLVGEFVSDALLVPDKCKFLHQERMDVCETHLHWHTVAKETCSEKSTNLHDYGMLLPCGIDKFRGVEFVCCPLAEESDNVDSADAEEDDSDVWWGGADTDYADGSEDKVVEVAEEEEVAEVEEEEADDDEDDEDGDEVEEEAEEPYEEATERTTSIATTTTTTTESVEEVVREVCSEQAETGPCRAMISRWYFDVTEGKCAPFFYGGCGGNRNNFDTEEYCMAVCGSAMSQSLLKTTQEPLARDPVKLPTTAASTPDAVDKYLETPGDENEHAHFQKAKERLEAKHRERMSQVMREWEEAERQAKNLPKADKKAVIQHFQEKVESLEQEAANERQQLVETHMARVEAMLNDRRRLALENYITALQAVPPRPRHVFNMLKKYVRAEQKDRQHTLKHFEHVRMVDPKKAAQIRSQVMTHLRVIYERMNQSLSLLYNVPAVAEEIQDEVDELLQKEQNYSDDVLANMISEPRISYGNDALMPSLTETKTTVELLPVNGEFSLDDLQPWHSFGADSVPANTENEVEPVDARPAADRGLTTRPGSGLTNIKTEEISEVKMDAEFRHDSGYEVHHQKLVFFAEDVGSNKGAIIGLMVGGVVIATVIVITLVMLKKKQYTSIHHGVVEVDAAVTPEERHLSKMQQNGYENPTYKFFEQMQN

Structure (SMILES): CNc1c2ccc(I)cc2nc2ccc(OC)cc12
- Ki [1]: 13.8 nM

Structure (SMILES): COc1ccc2nc3cc(I)ccc3c(OC)c2c1
- Ki [1]: 28.9 nM

Structure (SMILES): COc1ccc2nc3cc([125I])ccc3c(N(C)C)c2c1
- Drug uptake (Heart [2]): 4.33 % ID/g
- Drug uptake (Pancreas [3]): 9.81 % ID/g
- Drug uptake (Stomach [4]): 1.4 %ID
- Drug uptake (Lung [5]): 21.84 % ID/g
- Drug uptake (Spleen [6]): 11.22 % ID/g
- Drug uptake (Intestine [7]): 6.5 % ID/g
- Drug uptake (Kidney [8]): 16.34 % ID/g
- Drug uptake (Liver [9]): 12.55 % ID/g
- Drug uptake (Brain [10]): 0.23 % ID/g
- Drug uptake (Blood [11]): 0.64 % ID/g
- Drug uptake (Heart [12]): 9.08 % ID/g
- Drug uptake (Pancreas [13]): 7.85 % ID/g
- Drug uptake (Stomach [14]): 2.21 %ID
- Drug uptake (Lung [15]): 46.47 % ID/g
- Drug uptake (Spleen [16]): 14.49 % ID/g
- Drug uptake (Intestine [17]): 5.33 % ID/g
- Drug uptake (Kidney [18]): 21.56 % ID/g
- Drug uptake (Liver [19]): 16.43 % ID/g
- Drug uptake (Brain [20]): 0.28 % ID/g
- Drug uptake (Blood [21]): 1.26 % ID/g
- Drug uptake (Heart [22]): 11.2 % ID/g
- Drug uptake (Pancreas [23]): 6.5 % ID/g
- Drug uptake (Stomach [24]): 2.18 %ID
- Drug uptake (Lung [25]): 57.02 % ID/g
- Drug uptake (Spleen [26]): 9.65 % ID/g
- Drug uptake (Intestine [27]): 3.13 % ID/g
- Drug uptake (Liver [28]): 11.77 % ID/g
- Drug uptake (Kidney [29]): 18.16 % ID/g
- Drug uptake (Brain [30]): 0.26 % ID/g
- Drug uptake (Blood [31]): 1.97 % ID/g
- Drug uptake (Pancreas [32]): 5.21 % ID/g
- Drug uptake (Heart [33]): 16.28 % ID/g
- Drug uptake (Stomach [34]): 1.37 %ID
- Drug uptake (Lung [35]): 79.34 % ID/g
- Drug uptake (Intestine [36]): 2.22 % ID/g
- Drug uptake (Spleen [37]): 6.94 % ID/g
- Drug uptake (Kidney [38]): 16.71 % ID/g
- Drug uptake (Liver [39]): 10.85 % ID/g
- Drug uptake (Blood [40]): 4.76 % ID/g
- Drug uptake (Brain [41]): 0.33 % ID/g
- logD [42]: 2.19

Structure (SMILES): COc1c2ccccc2nc2cc(I)ccc12
- Ki [1]: > 10000 nM
